Active and inactive are the calls of the source. The calls are words filed in the database; no cut-off is given here.
What was measured:
Rattus norvegicus [1] = species: Rattus norvegicus; test: Displacement of [3H]CGP-12177 from beta1-adrenergic receptor in rat cerebral cortex at 50 uM after 60 mins by scintillation counting; type: tissue-based
Mus musculus [2] = test: Anticonvulsant activity in CF1 mouse assessed as protection against subcutaneous metrazole-induced seizures at 30 mg/kg, ip after 0.5 hrs; type: functional, organism-based; parameters: dose 30 mg/kg
How it was run: (§1)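 Mice given compound i.p. at 30, 100 or 300 mg/kg and tested 0.5 or 4 h after dosing. Seizures were induced by maximal electroshock (MES) or subcutaneous metrazole (ScMet). Prevention of seizures counts as protection. Result is recorded as number of animals protected over number tested.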

Rattus norvegicus [3] = test: Neurotoxicity in Sprague-Dawley rat assessed as minimal motor impairment at 30 mg/kg, po after 2 hrs by rotorod test; conditions: in vivo
Rattus norvegicus [4] = test: Neurotoxicity in Sprague-Dawley rat assessed as minimal motor impairment at 30 mg/kg, po after 0.25 hrs by rotorod test; conditions: in vivo
[5] = target: 5-hydroxytryptamine receptor 7 (Homo sapiens, UniProt P34969); test: Displacement of [3H]5-CT from human 5HT7b receptor expressed in HEK293 cells after 1 hr; type: cell-based
5-hydroxytryptamine receptor 7, sequence (P34969 whole entry): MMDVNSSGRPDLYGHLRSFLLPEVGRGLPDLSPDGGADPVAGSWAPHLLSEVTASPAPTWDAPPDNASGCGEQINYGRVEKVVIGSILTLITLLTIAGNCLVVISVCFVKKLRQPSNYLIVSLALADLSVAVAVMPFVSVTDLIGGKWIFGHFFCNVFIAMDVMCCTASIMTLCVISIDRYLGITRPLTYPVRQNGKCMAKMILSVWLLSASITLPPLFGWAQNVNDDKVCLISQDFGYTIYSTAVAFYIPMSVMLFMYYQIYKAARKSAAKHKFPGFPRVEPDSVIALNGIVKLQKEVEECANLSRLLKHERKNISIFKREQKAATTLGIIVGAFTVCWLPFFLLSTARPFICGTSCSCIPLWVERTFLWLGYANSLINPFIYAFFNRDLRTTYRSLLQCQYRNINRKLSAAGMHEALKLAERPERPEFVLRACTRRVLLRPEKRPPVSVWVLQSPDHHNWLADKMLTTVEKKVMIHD

Rattus norvegicus [6] = test: Neurotoxicity in Sprague-Dawley rat assessed as minimal motor impairment at 30 mg/kg, po after 1 hr by rotorod test; conditions: in vivo
Mus musculus [7] = test: Anticonvulsant activity in CF1 mouse assessed as protection against subcutaneous metrazole-induced seizures at 100 mg/kg, ip after 4 hrs; type: functional, organism-based; parameters: dose 100 mg/kg; how it was run: as §1
Mus musculus [8] = test: Anticonvulsant activity in CF1 mouse assessed as protection against subcutaneous metrazole-induced seizures at 100 mg/kg, ip after 0.5 hrs; type: functional, organism-based; parameters: dose 100 mg/kg; how it was run: as §1
[9] = target: 5-hydroxytryptamine receptor 6 (Homo sapiens, UniProt P50406); test: Displacement of [3H]LSD from human 5HT6 receptor expressed in HEK293 cells after 1 hr; type: cell-based
5-hydroxytryptamine receptor 6, sequence (P50406 whole entry): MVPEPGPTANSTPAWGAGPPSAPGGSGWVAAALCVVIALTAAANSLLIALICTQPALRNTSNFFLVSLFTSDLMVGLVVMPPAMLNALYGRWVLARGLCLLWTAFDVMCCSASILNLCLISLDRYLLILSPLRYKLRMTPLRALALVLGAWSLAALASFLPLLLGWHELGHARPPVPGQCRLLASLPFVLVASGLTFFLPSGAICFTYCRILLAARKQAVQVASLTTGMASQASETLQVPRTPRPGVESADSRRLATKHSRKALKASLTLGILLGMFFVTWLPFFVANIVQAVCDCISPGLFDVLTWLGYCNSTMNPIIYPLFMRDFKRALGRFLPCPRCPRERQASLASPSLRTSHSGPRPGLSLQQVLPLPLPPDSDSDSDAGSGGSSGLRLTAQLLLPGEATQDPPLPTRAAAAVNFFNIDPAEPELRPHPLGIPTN

Mus musculus [10] = test: Anticonvulsant activity in CF1 mouse assessed as protection against maximal electroshock-induced seizures at 30 mg/kg, ip after 0.5 hrs; type: functional, organism-based; parameters: dose 30 mg/kg; how it was run: as §1
Mus musculus [11] = test: Neurotoxicity in CF1 mouse assessed as minimal motor impairment at 30 mg/kg, ip after 0.5 hrs by rotorod test; type: toxicity, organism-based; parameters: dose 30 mg/kg, route intraperitoneal; conditions: in vivo
How it was run: (§2)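 Rotarod neurotoxicity screen in mice dosed i.p. at 30, 100 or 300 mg/kg, read 0.5 or 4 h after dosing. The animal must stay on a rod rotating at 6 rpm without falling, measured 3 times within 1 min. A fall counts as minimal motor impairment. Result is recorded as impaired animals over animals used.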

Rattus norvegicus [12] = test: Neurotoxicity in Sprague-Dawley rat assessed as minimal motor impairment at 30 mg/kg, po after 0.5 hrs by rotorod test; conditions: in vivo
Mus musculus [13] = test: Anticonvulsant activity in CF1 mouse assessed as protection against maximal electroshock-induced seizures at 100 mg/kg, ip after 4 hrs; type: functional, organism-based; parameters: dose 100 mg/kg; how it was run: as §1
Mus musculus [14] = test: Anticonvulsant activity in CF1 mouse assessed as protection against subcutaneous metrazole-induced seizures at 30 mg/kg, ip after 4 hrs; type: functional, organism-based; parameters: dose 30 mg/kg; how it was run: as §1
Mus musculus [15] = test: Neurotoxicity in CF1 mouse assessed as minimal motor impairment at 300 mg/kg, ip after 0.5 hrs by rotorod test; type: toxicity, organism-based; parameters: dose 300 mg/kg, route intraperitoneal; conditions: in vivo; how it was run: as §2
Rattus norvegicus [16] = test: Anticonvulsant activity in Sprague-Dawley rat assessed as protection against maximal electroshock-induced seizures at 30 mg/kg, po after 4 hrs; type: functional, organism-based; parameters: dose 30 mg/kg
How it was run: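 Rats dosed orally at 30 mg/kg and tested in MES at several time points after dosing. Protection means seizures were prevented. Result is recorded as number of animals protected over number tested.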

Cl.Cl.Cl.O=c1c2ccc(Cl)cc2oc2c(CN3CCN(CCO)CC3)cccc12
inhibition (Rattus norvegicus [1]): inactive | Activity (Mus musculus [2]): inactive | Activity (Rattus norvegicus [3]): Non-toxic | Activity (Rattus norvegicus [4]): Non-toxic | Ki [5]: 17.4 µM | Activity (Rattus norvegicus [6]): Non-toxic | Activity (Mus musculus [7]): inactive | Activity (Mus musculus [8]): inactive | Ki [9]: 14.4 µM | Activity (Mus musculus [10]): inactive | Activity (Mus musculus [11]): Non-toxic | Activity (Rattus norvegicus [12]): Non-toxic | Activity (Mus musculus [13]): inactive | Activity (Mus musculus [14]): inactive | Activity (Mus musculus [15]): Toxic | Activity (Rattus norvegicus [16]): Active
